Among the data in ChEMBL document CHEMBL4392839, “Syntheses and bioactivities of songorine derivatives as novel G protein-coupled receptor antagonists” (Bioorg Med Chem, 2019) are IC50 and inhibition values, retold here.

pIC50: −log10 of the molar value. A value given as a limit tells only on which side of the number the result lay.

Assay [1] in a line: Antagonist activity at mouse GPCR by double antibody sandwich ELISA. The gist of the method: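 Double-antibody sandwich ELISA measuring mouse GPCR content, with a GPCR standard. Sample was mixed with diluted standard (37 ℃, 10 min), added to antibody-coated wells, then HRP conjugate was added (37 ℃, 30 min), followed by chromogens A and B and stop solution. OD450 was read within 5 min. Tested at 10 ng/L, 1 ng/mL, 0.1 μg/mL and 10 μg/mL, 30% DMSO in well. Percent inhibition versus no-inhibitor control (100%) from three independent experiments; IC50 from absorbance.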

The species named for a further assay is Mus musculus. The assay can be described thus: Antagonist activity at mouse GPCR at 10 ng/L by double antibody sandwich ELISA relative to control. (In general: ELISA stands for enzyme-linked immunosorbent assay.)

Usually pIC50 stands for the negative decadic logarithm of the IC50, by convention in mol/L. The low end stands for a high IC50, the high end for a low IC50. By inhibition is commonly meant the percentage by which the read-out fell short of the control. A higher inhibition goes with strong suppression. The compound `C=C1[C@H]2C[C@@]3([C@@H]1OC(=O)COC)[C@@H](CC2=O)[C@@]12[C@@H](OC(=O)COC)CC[C@@]4(C)CN(CC)[C@H]1[C@@H]3C[C@H]42` showed a pIC50 in assay [1] of 10.10. Moreover, the inhibition in the assay filed under Mus musculus stood at 85.3%.

`C=C1[C@H]2C[C@@]3([C@@H]1OC(=O)/C=C/c1ccccc1)[C@@H](CC2=O)[C@@]12[C@@H]4[C@@H]3C[C@@H]1[C@@](C)(CC[C@@H]2O)CN4CC` had a pIC50 in assay [1] of 9.54. In the assay filed under Mus musculus, this compound returned an inhibition of 57.1%.

In turn, `C=C1[C@H]2C[C@@]3([C@@H]1O)[C@@H](C/C2=N/O)[C@@]12[C@@H]4[C@@H]3C[C@@H]1[C@@](C)(CC[C@@H]2O)CN4CC` had a pIC50 in assay [1] of 9.26. For the same compound, the inhibition in the assay listed under Mus musculus came to 73.3%.

As for `C=C1[C@H]2C[C@@]3([C@@H]1S)[C@@H](CC2=S)[C@@]12[C@@H]4[C@@H]3C[C@@H]1[C@@](C)(CC[C@@H]2S)CN4CC`, the negative logarithm of the IC50 (pIC50) in assay [1] is under 8.00. Besides, the inhibition in the assay listed under Mus musculus was 39.3%.

Compound `C=C1[C@H]2C[C@@]3([C@@H]1O)[C@@H](C[C@@H]2O)[C@@]12[C@@H]4[C@@H]3C[C@@H]1[C@@](C)(CC[C@@H]2O)CN4CC` showed a pIC50 in assay [1] of under 8.00. In the assay listed under Mus musculus, the inhibition came to 39.4%.

Turning to `C=C1[C@H]2C[C@@]3([C@@H]1OC(C)=O)[C@@H](CC2=O)[C@@]12[C@@H]4[C@@H]3C[C@@H]1[C@@](C)(CC[C@@H]2O)CN4CC`, the pIC50 in assay [1] is 8.58. In the assay filed under Mus musculus, this compound showed an inhibition of 48.6%.

As to `C=C1[C@H]2C[C@@]3([C@@H]1OC(=O)CC)[C@@H](C/C2=N/OC(=O)CC)[C@@]12[C@@H](OC(=O)CC)CC[C@@]4(C)CN(CC)[C@H]1[C@@H]3C[C@H]42`, in assay [1], the pIC50 was under 8.00. In the assay filed under Mus musculus, this compound gave an inhibition of 36.4%.

On to `C=C1C(=O)[C@]23C[C@H]1C(=O)C[C@H]2[C@@]12C(=O)CC[C@@]4(C)CN(CC)[C@H]1[C@@H]3C[C@H]42`, for which the pIC50 in assay [1] was under 8.00. The compound further came in with an inhibition in the assay filed under Mus musculus of 34.6%.

In assay [1], `C=C1[C@H]2C[C@@]3([C@@H]1OC(C)=O)[C@@H](CC2=O)[C@@]12[C@@H](OC(C)=O)CC[C@@]4(C)CN(CC)[C@H]1[C@@H]3C[C@H]42` gave a pIC50 of 9.29. Besides, the inhibition in the assay filed under Mus musculus was determined as 65.2%.

In the case of `C=C1[C@H]2C[C@@]3([C@@H]1O)[C@@H](C/C2=N/NS(=O)(=O)c1ccc(C)cc1)[C@@]12[C@@H]4[C@@H]3C[C@@H]1[C@@](C)(CC[C@@H]2O)CN4CC`, the pIC50 in assay [1] is under 8.00. The inhibition in the assay listed under Mus musculus turned out to be 37.7%.

The compound `C=C1C(=O)[C@]23C[C@H]1C(=O)C[C@H]2[C@@]12[C@@H]4[C@@H]3C[C@@H]1[C@@](C)(CC[C@@H]2O)CN4CC` had a pIC50 in assay [1] of 8.00. Besides, the inhibition in the assay listed under Mus musculus amounted to 54.6%.

As for `C=C1[C@H]2C[C@@]3([C@@H]1O)[C@@H](C[C@H]2O)[C@@]12[C@@H]4[C@@H]3C[C@@H]1[C@@](C)(CC[C@@H]2O)CN4CC`, the negative-log IC50 (pIC50) in assay [1] is under 8.00. Further, the inhibition in the assay listed under Mus musculus was determined as 46.3%.

`C=C1[C@H]2C[C@@]3([C@@H]1OC(=O)c1ccccc1)[C@@H](CC2=O)[C@@]12[C@@H]4[C@@H]3C[C@@H]1[C@@](C)(CC[C@@H]2O)CN4CC` gave a pIC50 in assay [1] of 8.35. For the same compound, the inhibition in the assay filed under Mus musculus came out at 37.7%.

Turning to `C=C1[C@H]2C[C@@]3([C@@H]1OC(=O)CC)[C@@H](C/C2=N/OC(=O)CC)[C@@]12[C@@H]4[C@@H]3C[C@@H]1[C@@](C)(CC[C@@H]2O)CN4CC`, the pIC50 in assay [1] was 8.44. In the assay listed under Mus musculus, this compound displayed an inhibition of 50.3%.

Compound `C=C1[C@H]2C[C@@]3([C@@H]1O)[C@@H](CC2=O)[C@@]12[C@@H]4[C@@H]3C[C@@H]1[C@@](C)(CC[C@@H]2O)CN4CC` had a pIC50 in assay [1] of 8.49. This compound gave an inhibition in the assay listed under Mus musculus of 62.8%.

Take `C=C1[C@H]2C[C@@]3([C@@H]1OC(=O)COCC)[C@@H](CC2=O)[C@@]12[C@@H](OC(=O)COCC)CC[C@@]4(C)CN(CC)[C@H]1[C@@H]3C[C@H]42`: in assay [1], the pIC50 is 8.23. For the same compound, in the assay filed under Mus musculus, the inhibition stood at 55%.

For the compound `CCN1C[C@]2(C)CC[C@H](O)[C@]34[C@@H]1[C@H](C[C@H]23)[C@@]12C[C@@H](C(=O)C[C@H]14)C(CO)(OC(=O)c1cccc(Cl)c1)[C@H]2O` (stereo not given in full), the pIC50 in assay [1] was 9.64. This compound returned an inhibition in the assay filed under Mus musculus of 68.7%.

In assay [1], `C=C1[C@H]2C[C@@]3([C@@H]1OC(=O)CC)[C@@H](CC2=O)[C@@]12[C@@H](OC(=O)CC)CC[C@@]4(C)CN(CC)[C@H]1[C@@H]3C[C@H]42` gave a pIC50 of 9.23. For the same compound, the inhibition in the assay listed under Mus musculus came out at 65.9%.

In turn, `C=C1[C@H]2C[C@@]3([C@@H]1OC(=O)CCC)[C@@H](CC2=O)[C@@]12[C@@H]4[C@@H]3C[C@@H]1[C@@](C)(CC[C@@H]2O)CN4CC` gave a pIC50 in assay [1] of 8.06. This compound registered an inhibition in the assay filed under Mus musculus of 49.8%.

As for `C=C1[C@H]2C[C@@]3([C@@H]1OC(=O)CCC)[C@@H](CC2=O)[C@@]12[C@@H](OC(=O)CCC)CC[C@@]4(C)CN(CC)[C@H]1[C@@H]3C[C@H]42`, in assay [1], the pIC50 is 9.85. The compound further gave an inhibition in the assay listed under Mus musculus of 77.4%.
